Test system: Fibroblast
Experiment: Multiplex assay against human fibroblast
Assay type: toxicity, cell-based
Procedure, shortened: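 Cells were classed with CellPathfinder machine-learning gating, first as Hoechst high-intensity objects or normal cells, then (normal cells) as healthy, pyknosed or fragmented nuclei, and finally (pyknosed cells) as mitotic or apoptotic. Staining of live cells at seeding used Hoechst33342, BioTracker Green Microtubule Cytoskeleton Dye, MitoTracker Red and Annexin V Alexa Fluor 680, with imaging on a CQ1 microscope at 37°C and 5% CO2 after compound addition. Tubulin, mitochondrial-mass and membrane-permeability phenotypes are per cents of healthy-nucleus cells.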

[1] = 12 h, 1 µM, compound concentration 1 uM, replicate 1
[2] = 12 h, 1 µM, compound concentration 1 uM, replicate 2
[3] = 12 h, 10 µM, compound concentration 10 uM, replicate 1
[4] = 12 h, 10 µM, compound concentration 10 uM, replicate 2
[5] = 24 h, 1 µM, compound concentration 1 uM, replicate 1
[6] = 24 h, 1 µM, compound concentration 1 uM, replicate 2
[7] = 24 h, 10 µM, compound concentration 10 uM, replicate 1
[8] = 24 h, 10 µM, compound concentration 10 uM, replicate 2
[9] = 48 h, 1 µM, compound concentration 1 uM, replicate 1
[10] = 48 h, 1 µM, compound concentration 1 uM, replicate 2
[11] = 48 h, 10 µM, compound concentration 10 uM, replicate 1
[12] = 48 h, 10 µM, compound concentration 10 uM, replicate 2

Compound: CCc1ccc(OCc2ccccc2C(=O)Nc2ccc3nc(C)cc(N)c3c2)cc1.Cl
- Population Apoptotic (%) [1]: 67%
- Population Fragmented Nuclei (%) [1]: 31%
- Population Healthy Nuclei (%) [1]: 33%
- Population Hoechst High Intensity Objects (%) [1]: 11%
- Population Membrane Permeable-Phenotype (%) [1]: 9%
- Population Mitochondria Different-Phenotype (%) [1]: 44%
- Population Mitotic Cells (%) [1]: 32%
- Population Normal (%) [1]: 88%
- Population Pyknosed Nuclei (%) [1]: 35%
- Population Tubulin-Different-Phenotype (%) [1]: 63%
- Total Cell Count [1]: 177
- Population Apoptotic (%) [2]: 71%
- Population Fragmented Nuclei (%) [2]: 33%
- Population Hoechst High Intensity Objects (%) [2]: 16%
- Population Membrane Permeable-Phenotype (%) [2]: 28%
- Population Mitochondria Different-Phenotype (%) [2]: 92%
- Population Mitotic Cells (%) [2]: 28%
- Population Normal (%) [2]: 84%
- Population Pyknosed Nuclei (%) [2]: 33%
- Population Tubulin-Different-Phenotype (%) [2]: 85%
- Total Cell Count [2]: 68
- Population Apoptotic (%) [3]: 26%
- Population Fragmented Nuclei (%) [3]: 15%
- Population Healthy Nuclei (%) [3]: 18%
- Population Hoechst High Intensity Objects (%) [3]: 22%
- Population Membrane Permeable-Phenotype (%) [3]: 16%
- Population Mitochondria Different-Phenotype (%) [3]: 55%
- Population Mitotic Cells (%) [3]: 73%
- Population Normal (%) [3]: 77%
- Population Pyknosed Nuclei (%) [3]: 65%
- Population Tubulin-Different-Phenotype (%) [3]: 88%
- Total Cell Count [3]: 125
- Population Apoptotic (%) [4]: 76%
- Population Fragmented Nuclei (%) [4]: 8%
- Population Healthy Nuclei (%) [4]: 14%
- Population Hoechst High Intensity Objects (%) [4]: 12%
- Population Membrane Permeable-Phenotype (%) [4]: 100%
- Population Mitochondria Different-Phenotype (%) [4]: 100%
- Population Mitotic Cells (%) [4]: 23%
- Population Normal (%) [4]: 87%
- Population Pyknosed Nuclei (%) [4]: 77%
- Population Tubulin-Different-Phenotype (%) [4]: 100%
- Total Cell Count [4]: 50
- Population Apoptotic (%) [5]: 79%
- Population Fragmented Nuclei (%) [5]: 32%
- Population Healthy Nuclei (%) [5]: 22%
- Population Hoechst High Intensity Objects (%) [5]: 13%
- Population Membrane Permeable-Phenotype (%) [5]: 10%
- Population Mitochondria Different-Phenotype (%) [5]: 60%
- Population Mitotic Cells (%) [5]: 20%
- Population Normal (%) [5]: 86%
- Population Pyknosed Nuclei (%) [5]: 45%
- Population Tubulin-Different-Phenotype (%) [5]: 86%
- Total Cell Count [5]: 158
- Population Apoptotic (%) [6]: 83%
- Population Fragmented Nuclei (%) [6]: 25%
- Population Healthy Nuclei (%) [6]: 28%
- Population Hoechst High Intensity Objects (%) [6]: 17%
- Population Membrane Permeable-Phenotype (%) [6]: 27%
- Population Mitochondria Different-Phenotype (%) [6]: 90%
- Population Mitotic Cells (%) [6]: 16%
- Population Normal (%) [6]: 82%
- Population Pyknosed Nuclei (%) [6]: 46%
- Population Tubulin-Different-Phenotype (%) [6]: 63%
- Total Cell Count [6]: 92
- Population Apoptotic (%) [7]: 40%
- Population Fragmented Nuclei (%) [7]: 25%
- Population Healthy Nuclei (%) [7]: 48%
- Population Hoechst High Intensity Objects (%) [7]: 50%
- Population Membrane Permeable-Phenotype (%) [7]: 16%
- Population Mitochondria Different-Phenotype (%) [7]: 37%
- Population Mitotic Cells (%) [7]: 60%
- Population Normal (%) [7]: 49%
- Population Pyknosed Nuclei (%) [7]: 25%
- Population Tubulin-Different-Phenotype (%) [7]: 97%
- Total Cell Count [7]: 155
- Population Apoptotic (%) [8]: 70%
- Population Fragmented Nuclei (%) [8]: 15%
- Population Healthy Nuclei (%) [8]: 38%
- Population Hoechst High Intensity Objects (%) [8]: 31%
- Population Membrane Permeable-Phenotype (%) [8]: 47%
- Population Mitochondria Different-Phenotype (%) [8]: 94%
- Population Mitotic Cells (%) [8]: 30%
- Population Normal (%) [8]: 68%
- Population Pyknosed Nuclei (%) [8]: 45%
- Population Tubulin-Different-Phenotype (%) [8]: 94%
- Total Cell Count [8]: 47
- Population Apoptotic (%) [9]: 90%
- Population Fragmented Nuclei (%) [9]: 46%
- Population Healthy Nuclei (%) [9]: 20%
- Population Hoechst High Intensity Objects (%) [9]: 20%
- Population Membrane Permeable-Phenotype (%) [9]: 40%
- Population Mitochondria Different-Phenotype (%) [9]: 32%
- Population Mitotic Cells (%) [9]: 9%
- Population Normal (%) [9]: 79%
- Population Pyknosed Nuclei (%) [9]: 33%
- Population Tubulin-Different-Phenotype (%) [9]: 72%
- Total Cell Count [9]: 157
- Population Apoptotic (%) [10]: 84%
- Population Fragmented Nuclei (%) [10]: 51%
- Population Healthy Nuclei (%) [10]: 25%
- Population Hoechst High Intensity Objects (%) [10]: 16%
- Population Membrane Permeable-Phenotype (%) [10]: 30%
- Population Mitochondria Different-Phenotype (%) [10]: 55%
- Population Mitotic Cells (%) [10]: 15%
- Population Normal (%) [10]: 83%
- Population Pyknosed Nuclei (%) [10]: 23%
- Population Tubulin-Different-Phenotype (%) [10]: 70%
- Total Cell Count [10]: 96
- Population Fragmented Nuclei (%) [11]: 68%
- Population Healthy Nuclei (%) [11]: 28%
- Population Hoechst High Intensity Objects (%) [11]: 47%
- Population Membrane Permeable-Phenotype (%) [11]: 4%
- Population Mitochondria Different-Phenotype (%) [11]: 68%
- Population Normal (%) [11]: 52%
- Population Pyknosed Nuclei (%) [11]: 2%
- Population Tubulin-Different-Phenotype (%) [11]: 86%
- Total Cell Count [11]: 146
- Population Apoptotic (%) [12]: 100%
- Population Fragmented Nuclei (%) [12]: 86%
- Population Healthy Nuclei (%) [12]: 8%
- Population Hoechst High Intensity Objects (%) [12]: 39%
- Population Membrane Permeable-Phenotype (%) [12]: 0%
- Population Mitochondria Different-Phenotype (%) [12]: 50%
- Population Mitotic Cells (%) [12]: 0%
- Population Normal (%) [12]: 60%
- Population Pyknosed Nuclei (%) [12]: 4%
- Population Tubulin-Different-Phenotype (%) [12]: 50%
- Total Cell Count [12]: 38

From ChEMBL document CHEMBL4689842, “EUbOPEN Chemogenomics Library wave 1” (2021)
